Test results taken from ChEMBL document CHEMBL1649184, “Mutations in the nonstructural protein 3A confer resistance to the novel enterovirus replication inhibitor TTP-8307” (Antimicrob Agents Chemother, 2009).
Calls of active or inactive are those of the source. The calls are words filed in the database; no cut-off is given here.

Key:
Poliovirus 2 = experiment: Antiviral activity against Human poliovirus 2 Sabin infected in african green monkey Vero cells assessed as inhibition of virus-induced cytopathic effect after 3 days by MTS-based CPE reduction assay; assay type: functional, organism-based; conditions: Enterovirus C, 72 h
In short: (§1)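 Confluent cells infected with 100 CCID50 virus, adsorbed 2 h at 37°C, then virus removed and serial compound dilutions added (DMSO stocks diluted in MEM with 2% FBS). Incubated 3 days at 37°C until full CPE in virus controls. Viability read by MTS/PMS, OD498 after 2 h. EC50 by logarithmic interpolation of % CPE protection. Mean of at least three independent experiments.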

Poliovirus 1 = experiment: Antiviral activity against Human poliovirus 1 strain Sabin infected in african green monkey Vero cells assessed as inhibition of virus-induced cytopathic effect after 3 days by MTS-based CPE reduction assay; assay type: functional, cell-based; conditions: Enterovirus C, 72 h; in short: as §1
[1] = Antiviral activity against Human coxsackievirus A21 (strain Coe) infected in african green monkey Vero cells assessed as inhibition of virus-induced cytopathic effect after 3 days by MTS-based CPE reduction assay; assay type: functional, cell-based; conditions: Enterovirus C, 72 h; in short: as §1
[2] = Antiviral activity against Coxsackievirus B3 (strain Nancy) infected in african green monkey Vero cells assessed as inhibition of virus-induced cytopathic effect after 3 days by MTS-based CPE reduction assay; assay type: functional, cell-based; conditions: Enterovirus B, 72 h
In short: (§2)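 Confluent cells infected with 100 CCID50 virus; 2 h adsorption at 37°C (35°C for rhinovirus), then inoculum removed and serial compound dilutions added. Incubated 3 days at 37°C until full CPE in virus controls. MTS/PMS added for 2 h, OD498 read; % CPE from cell and virus controls; EC50 as 50% protection, by logarithmic interpolation. Mean of ≥3 independent experiments.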

[3] = Antiviral activity against Human enterovirus 71 (strain BRCR) infected in african green monkey Vero cells assessed as inhibition of virus-induced cytopathic effect after 3 days by MTS-based CPE reduction assay; assay type: functional, cell-based; conditions: Enterovirus A, 72 h; in short: as §2
[4] = Antiviral activity against Human coxsackievirus A16 (strain G-10) A16 infected in african green monkey Vero cells assessed as inhibition of virus-induced cytopathic effect after 3 days by MTS-based CPE reduction assay; assay type: functional, cell-based; conditions: Enterovirus A, 72 h; in short: as §2
rhinovirus A89 = experiment: Antiviral activity against Human rhinovirus 89 infected in african green monkey Vero cells assessed as inhibition of virus-induced cytopathic effect after 3 days by MTS-based CPE reduction assay; assay type: functional, organism-based; conditions: Rhinovirus A, 72 h; in short: as §2
rhinovirus A2 = experiment: Antiviral activity against Human rhinovirus 2 infected in african green monkey Vero cells assessed as inhibition of virus-induced cytopathic effect after 3 days by MTS-based CPE reduction assay; assay type: functional, organism-based; conditions: Rhinovirus A, 72 h; in short: as §2
rhinovirus A29 = experiment: Antiviral activity against Human rhinovirus 29 infected in african green monkey Vero cells assessed as inhibition of virus-induced cytopathic effect after 3 days by MTS-based CPE reduction assay; assay type: functional, organism-based; conditions: Rhinovirus A, 72 h; in short: as §2
Vero [5] = experiment: Antiviral activity against Coxsackievirus B3 (strain Nancy) infected in african green monkey Vero cells assessed as inhibition of virus-induced cytopathic effect after 3 days by plaque assay; assay type: functional, cell-based
In short: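 Confluent Vero cells infected with CVB3 for 2 h at 37°C with gentle shaking, washed twice with PBS, then overlaid with 0.4% agar with or without compound. After 3-4 days, fixed with 4% formaldehyde, agar removed, Giemsa-stained and plaques counted. Read at day 3 post-infection; averages ± SD of three independent experiments.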

Vero [6] = experiment: Antiviral activity against Coxsackievirus B3 (strain Nancy) infected in african green monkey Vero cells assessed as inhibition viral replication at 25 uM administered at 1 hr interval starting at 1 hr before viral infection measured within first 3 hrs postinfection; assay type: functional, cell-based
In short: (§3)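 Confluent Vero cells infected with 10⁴ CCID50 CVB3, 1 h adsorption at 37°C, inoculum replaced with medium. Compound (final 25 µM) added at 1-h intervals, starting 1 h before infection. At 8 h post-infection, supernatant and intracellular RNA collected and viral RNA quantified by one-step TaqMan qRT-PCR against a synthetic transcript standard curve; normalized to 0-h point; two independent experiments.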

Vero [7] = experiment: Antiviral activity against Coxsackievirus B3 (strain Nancy) infected in african green monkey Vero cells assessed as inhibition viral replication at 25 uM administered at 1 hr interval starting at 3 hrs after viral infection; assay type: functional, cell-based; in short: as §3
[8] = test system: Coxsackievirus B3 (strain Nancy); experiment: Antiviral activity against Coxsackievirus B3 (strain Nancy) infected in buffalo green monkey cells assessed as inhibition of viral RNA accumulation at 25 uM by luciferase reporter gene assay; assay type: functional, cell-based
In short: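 BGM cells transfected with RNA from SalI-linearized CVB3 subgenomic replicon with luciferase replacing P1, with or without 25 µM compound. At set times post-transfection, cells washed with PBS, lysed, and luciferase measured as relative light units. Averages ± SD of three independent experiments.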

[9] = test system: Coxsackievirus B3 (strain Nancy); experiment: Antiviral activity against Coxsackievirus B3 (strain Nancy) infected in buffalo green monkey cells assessed as inhibition of viral RNA accumulation at 2 mM by luciferase reporter gene assay; assay type: functional, cell-based
Coxsackievirus B3 [10] = experiment: Inhibition of viral polyprotein synthesis in Coxsackievirus B3 (strain Nancy) infected in buffalo green monkey cells at 25 uM by SDS PAGE assay; assay type: functional, cell-based
In short: (§4)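 Confluent BGM cells infected with CVB3 at MOI 50. At 5 h, methionine starvation for 30 min, then 30-min [35S]Met pulse with or without 25 µM compound. At 6 h, lysed in Tris-HCl pH 7.4/NaCl/EDTA/NP-40/0.05% SDS buffer; translation products resolved by SDS-PAGE. Three independent experiments.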

Coxsackievirus B3 [11] = experiment: Inhibition of viral polyprotein processing in Coxsackievirus B3 (strain Nancy) infected in buffalo green monkey cells at 25 uM by SDS PAGE assay; assay type: functional, cell-based; in short: as §4
Coxsackievirus B3 [12] = experiment: Antiviral activity against Human coxsackievirus B3 harboring wild type nonstructural protein 3A infected in african green monkey Vero cells assessed as inhibition of virus-induced cytopathic effect after 3 days by plaque assay; assay type: functional, organism-based; conditions: Enterovirus B, 72 h
Coxsackievirus B3 [13] = experiment: Antiviral activity against Human coxsackievirus B3 harboring nonstructural protein 3A I8T mutant infected in african green monkey Vero cells assessed as inhibition of virus-induced cytopathic effect after 3 days by plaque assay; assay type: functional, organism-based; conditions: Enterovirus B, 72 h
Coxsackievirus B3 [14] = experiment: Antiviral activity against Human coxsackievirus B3 harboring nonstructural protein 3A V45A mutant infected in african green monkey Vero cells assessed as inhibition of virus-induced cytopathic effect after 3 days by plaque assay; assay type: functional, organism-based; conditions: Enterovirus B, 72 h
Coxsackievirus B3 [15] = experiment: Antiviral activity against Human coxsackievirus B3 harboring nonstructural protein 3A I54F mutant infected in african green monkey Vero cells assessed as inhibition of virus-induced cytopathic effect after 3 days by plaque assay; assay type: functional, organism-based; conditions: Enterovirus B, 72 h
Coxsackievirus B3 [16] = experiment: Antiviral activity against Human coxsackievirus B3 harboring nonstructural protein 3A H57Y mutant infected in african green monkey Vero cells assessed as inhibition of virus-induced cytopathic effect after 3 days by plaque assay; assay type: functional, organism-based; conditions: Enterovirus B, 72 h
rhinovirus B86 = experiment: Antiviral activity against Human rhinovirus 86 infected in african green monkey Vero cells assessed as inhibition of virus-induced cytopathic effect after 3 days by MTS-based CPE reduction assay; assay type: functional, organism-based; conditions: Rhinovirus B, 72 h; in short: as §2
rhinovirus A85 = experiment: Antiviral activity against Human rhinovirus 85 infected in african green monkey Vero cells assessed as inhibition of virus-induced cytopathic effect after 3 days by MTS-based CPE reduction assay; assay type: functional, organism-based; conditions: Rhinovirus A, 72 h; in short: as §2
rhinovirus B72 = experiment: Antiviral activity against Human rhinovirus 72 infected in african green monkey Vero cells assessed as inhibition of virus-induced cytopathic effect after 3 days by MTS-based CPE reduction assay; assay type: functional, organism-based; conditions: Rhinovirus B, 72 h; in short: as §2
rhinovirus B70 = experiment: Antiviral activity against Human rhinovirus 70 infected in african green monkey Vero cells assessed as inhibition of virus-induced cytopathic effect after 3 days by MTS-based CPE reduction assay; assay type: functional, organism-based; conditions: Rhinovirus B, 72 h; in short: as §2
rhinovirus A63 = experiment: Antiviral activity against Human rhinovirus 63 infected in african green monkey Vero cells assessed as inhibition of virus-induced cytopathic effect after 3 days by MTS-based CPE reduction assay; assay type: functional, organism-based; conditions: Rhinovirus A, 72 h; in short: as §2
rhinovirus A45 = experiment: Antiviral activity against Human rhinovirus 45 infected in african green monkey Vero cells assessed as inhibition of virus-induced cytopathic effect after 3 days by MTS-based CPE reduction assay; assay type: functional, organism-based; conditions: Rhinovirus A, 72 h; in short: as §2
[17] = Antiviral activity against Human rhinovirus 42 infected in african green monkey Vero cells assessed as inhibition of virus-induced cytopathic effect after 3 days by MTS-based CPE reduction assay; assay type: functional, cell-based; conditions: Rhinovirus B, 72 h; in short: as §2
rhinovirus A41 = experiment: Antiviral activity against Human rhinovirus 41 infected in african green monkey Vero cells assessed as inhibition of virus-induced cytopathic effect after 3 days by MTS-based CPE reduction assay; assay type: functional, organism-based; conditions: Rhinovirus A, 72 h; in short: as §2
rhinovirus A39 = experiment: Antiviral activity against Human rhinovirus 39 infected in african green monkey Vero cells assessed as inhibition of virus-induced cytopathic effect after 3 days by MTS-based CPE reduction assay; assay type: functional, organism-based; conditions: Rhinovirus A, 72 h; in short: as §2
rhinovirus A15 = experiment: Antiviral activity against Human rhinovirus 15 infected in african green monkey Vero cells assessed as inhibition of virus-induced cytopathic effect after 3 days by MTS-based CPE reduction assay; assay type: functional, organism-based; conditions: Rhinovirus A, 72 h; in short: as §2
rhinovirus B14 = experiment: Antiviral activity against Human rhinovirus 14 infected in african green monkey Vero cells assessed as inhibition of virus-induced cytopathic effect after 3 days by MTS-based CPE reduction assay; assay type: functional, organism-based; conditions: Rhinovirus B, 72 h; in short: as §2
rhinovirus A9 = experiment: Antiviral activity against Human rhinovirus 9 infected in african green monkey Vero cells assessed as inhibition of virus-induced cytopathic effect after 3 days by MTS-based CPE reduction assay; assay type: functional, organism-based; conditions: Rhinovirus A, 72 h; in short: as §2
Poliovirus 3 = experiment: Antiviral activity against Human poliovirus 3 strain Sabin infected in african green monkey Vero cells assessed as inhibition of virus-induced cytopathic effect after 3 days by MTS-based CPE reduction assay; assay type: functional, organism-based; conditions: Enterovirus C, 72 h; in short: as §1
[18] = Cytotoxicity against african green monkey Vero cells; assay type: cell-based; conditions: chlorocebus sabaeus, read-out: TC50 (the source's name)
In short: (§5)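 Cytotoxicity measured on confluent Vero and HeLa cells, given as 50% cytotoxic concentration; solubility limit in assay medium 100 µM.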

[19] = Cytotoxicity against human HeLa cells; assay type: cell-based; conditions: read-out: TC50 (the source's name); in short: as §5

Structure (SMILES) | EC50 (Poliovirus 2) [nM] | EC50 (Poliovirus 1) [nM] | EC50 [1] [nM] | EC50 [2] [nM] | EC50 [3] [nM] | EC50 [4] [nM] | EC50 (rhinovirus A89) [nM] | EC50 (rhinovirus A2) [nM] | EC50 (rhinovirus A29) [nM] | EC50 (Coxsackievirus B3 [12]) [nM] | EC50 (Coxsackievirus B3 [13]) [nM] | EC50 (Coxsackievirus B3 [14]) [nM] | EC50 (Coxsackievirus B3 [15]) [nM] | EC50 (Coxsackievirus B3 [16]) [nM] | EC50 (rhinovirus B86) [nM] | EC50 (rhinovirus A85) [nM] | EC50 (rhinovirus B72) [nM] | EC50 (rhinovirus B70) [nM] | EC50 (rhinovirus A63) [nM] | EC50 (rhinovirus A45) [nM] | other results
C[C@@H](NC(=O)c1cccc(-c2cnc(-c3cc4ccccc4cn3)[nH]2)c1)c1ccc(F)cc1 | 580 | 510 | 5340 | 1200 | > 60000 | 850 | > 50000 | 800 | 770 | 1900 | 6000 | 17700 | 19800 | 15300 | > 50000 | 1220 | > 50000 | > 50000 | 91 | 990 | inhibition (Vero [5]): Dose-dependent effect; inhibition (Vero [6]): Active; inhibition (Vero [7]): inactive; inhibition [8]: Active; inhibition [9]: Active; inhibition (Coxsackievirus B3 [10]): inactive; inhibition (Coxsackievirus B3 [11]): inactive; EC50 [17]: > 50000 nM; EC50 (rhinovirus A41): > 50000 nM; EC50 (rhinovirus A39): 650 nM; EC50 (rhinovirus A15): > 50000 nM; EC50 (rhinovirus B14): > 50000 nM; EC50 (rhinovirus A9): > 50000 nM; EC50 (Poliovirus 3): 270 nM
C[C@@H](NC(=O)c1cccc(-c2c[nH]c(-c3cc4ccccc4cn3)n2)c1)c1ccc(F)cc1 |  |  |  |  |  |  |  |  |  |  |  |  |  |  |  |  |  |  |  |  | CC50 [18]: > 100000 nM; CC50 [19]: > 100000 nM
Fc1cccc(F)c1C1SCc2nc3cc(C(F)(F)F)ccc3n21 (stereo not drawn) |  |  |  |  |  |  |  |  |  | 2900 | 2900 | 3600 | 3700 | 3400 |  |  |  |  |  |  | 
CC(C)S(=O)(=O)n1c(N)nc2ccc(/C(=N/O)c3ccccc3)cc21 [ENVIROXIME] | 60 | 190 | 480 | 1900 | 150 | 120 | 100 | 26 | 29 | 500 | 700 | 1500 | 1800 | 1700 | 140 | 33 | 720 | 110 | 27 | 250 | EC50 [17]: 110 nM; EC50 (rhinovirus A41): 27 nM; EC50 (rhinovirus A39): 28 nM; EC50 (rhinovirus A15): 42 nM; EC50 (rhinovirus B14): 110 nM; EC50 (rhinovirus A9): 38 nM; EC50 (Poliovirus 3): 40 nM
